Results from different studies.
Compare with care: the assays were run in different laboratories.
Nectin-4: Nectin-4 (Homo sapiens, UniProt Q96NY8)
PIK3C2B: Phosphatidylinositol 4-phosphate 3-kinase C2 domain-containing subunit beta (PIK3C2B, Homo sapiens, UniProt O00750)
UCK1: UCK1 (Homo sapiens, UniProt Q9HA47)

SMILES	target	assay	setting	Kd
CCCC[C@@H]1NC(=O)[C@H](Cc2ccc(O)cc2)NC(=O)[C@@H]2CCCN2C(=O)[C@H](CC(=O)O)NC(=O)[C@H](C)NC(=O)[C@H](Cc2ccccc2)NC(=O)[C@@H]2CSCCC(=O)N3CN(CN(C3)C(=O)CCSC[C@@H](C(=O)N[C@@H](CNC(=O)CCc3cn(CCOCCOCCOCCOCCOCCOCCOCCOCCOCCOCCOCCOCCC(=O)NCCC(=O)N(C)CC(=O)N(C)CC(=O)N(C)CC(=O)N(C)CC(=O)N(C)CC(=O)N(C)CC(=O)N(C)CC(=O)N(C)CC(=O)N(C)CC(=O)N(C)CC(=O)NCCCC[C@@H]4NC(=O)[C@H](Cc5cccc6ccccc56)NC(=O)[C@@H]5CCCN5C(=O)[C@@H](NC(C)=O)CSCCC(=O)N5CN6CN(C5)C(=O)CCSC[C@H](NC4=O)C(=O)N[C@@H](CCSC)C(=O)N[C@@H](CCCCNC(=N)N)C(=O)N[C@@H](CC(=O)O)C(=O)N[C@@H](Cc4c[nH]c5ccccc45)C(=O)N[C@@H](CO)C(=O)N[C@@H]([C@@H](C)O)C(=O)N4CCC[C@H]4C(=O)N4C[C@H](O)C[C@H]4C(=O)N[C@@H](Cc4c[nH]c5ccccc45)C(=O)N[C@H](C(N)=O)CSCCC6=O)nn3)C(N)=O)NC1=O)C(=O)CCSC[C@H](NC(C)=O)C(=O)N[C@@H](CC(C)(C)C)C(=O)N1CCC[C@H]1C(=O)N[C@@H](CCC(=O)O)C(=O)N[C@H](C)C(=O)N1CCC[C@H]1C(=O)N[C@@H](Cc1ccc(O)cc1)C(=O)N2	Nectin-4	binding, SPR	–	2 nM
CCC(=O)N1CCC(C(=O)NCC(=O)N2CCN(c3nc(-c4cnc(N)nc4C(F)F)nc(N4CCOCC4)n3)CC2)CC1	PIK3C2B	binding, competition with immobilised ligand	–	85 nM
Nc1ccn([C@@H]2O[C@H](CO)[C@@H](O)[C@H]2O)c(=O)n1	UCK1	binding, fluorescence	–	15.9 nM
CCCCc1nc2cc(/C=C/C(=O)NO)ccc2n1CCN(CC)CC	Histone deacetylase 2 (HDAC2, Homo sapiens, UniProt Q92769)	cell-free assay	–	1300 nM
C=CC(=O)N1CCC(C(=O)NCC(=O)N2CCN(c3nc(-c4cnc(N)nc4C(F)F)nc(N4CCOCC4)n3)CC2)CC1	PIK3C2B	binding, competition with immobilised ligand	–	81 nM
CC(=O)N[C@H](C(=O)N1C[C@H](O)C[C@H]1C(=O)NCc1ccc(-c2scnc2C)cc1)C(C)(C)SCCCCCCNC(=O)C[C@@H]1N=C(c2ccc(Cl)cc2)c2c(sc(C)c2C)-n2c(C)nnc21	Bromodomain-containing protein 3, BD1 (BRD3, Homo sapiens, UniProt Q15059)	binding, ITC	–	35 nM
NC(=O)C1=CN([C@@H]2O[C@H](COP(=O)(O)OP(=O)(O)OC[C@H]3O[C@@H](n4cnc5c(N)ncnc54)[C@H](OP(=O)(O)O)[C@@H]3O)[C@@H](O)[C@H]2O)C=CC1	ZMO1885 (Zymomonas mobilis, UniProt Q5NLA1, Y343W)	binding	–	702000 nM
CCCCCC(C)=O	Or85b (Drosophila melanogaster, UniProt Q9VHQ7)	binding, MST	–	~800 nM
Cc1cnc(-c2ccc(-c3ccc(NC(=O)Nc4c(F)cc(F)cc4F)cc3F)c3c2C(=O)NC3)[nH]1	Aurora kinase B (AURKB, Homo sapiens, UniProt Q96GD4)	binding, competition with immobilised ligand	–	3.1 nM
CC#CC(=O)N1CC[C@@H](n2cc(-c3ccc(Oc4c(F)cccc4F)cc3)c3c(N)n[nH]c(=O)c32)C1	Tyrosine-protein kinase TXK (TXK, Homo sapiens, UniProt P42681)	binding, competition with immobilised ligand	–	136 nM
Nc1ncnc2c1ncn2[C@@H]1O[C@H](COP(=O)(O)O)[C@@H](O)[C@H]1O	Adenylosuccinate lyase (ADSL, Homo sapiens, UniProt P30566)	binding, ITC	–	54000 nM
[N-]=[N+]=N[C@@H]1[C@H](O)[C@@H](CO)O[C@H]1n1ccc(N)nc1=O	UCK1	binding, fluorescence	–	65.7 nM
Cc1cc(Nc2cc3ncccc3c(N[C@@H]3C[C@H]4CC[C@@H](C3)N4CCC#N)n2)n[nH]1	Mitogen-activated protein kinase kinase kinase 3 (MAP3K3, Homo sapiens, UniProt Q99759)	binding, competition with immobilised ligand	–	100 nM
Cc1cc2nc3c(=O)[nH]c(=O)nc-3n(C[C@H](O)[C@H](O)[C@H](O)COP(=O)(O)OP(=O)(O)OC[C@H]3O[C@@H](n4cnc5c(N)ncnc54)[C@H](O)[C@@H]3O)c2cc1C	Heterogeneous nuclear ribonucleoprotein U-like protein 1 (HNRNPUL1, Homo sapiens, UniProt Q9BUJ2)	binding	lysate	11 nM
CCCC[C@@H]1NC(=O)[C@H](Cc2ccc(O)cc2)NC(=O)[C@@H]2CCCN2C(=O)[C@H](CC(=O)O)NC(=O)[C@H](C)NC(=O)[C@H](Cc2ccccc2)NC(=O)[C@@H]2CSCCC(=O)N3CN(CN(C3)C(=O)CCSC[C@@H](C(=O)N[C@@H](CNC(=O)Cn3cc(CCC(=O)NCCC(=O)N(C)CC(=O)N(C)CC(=O)N(C)CC(=O)N(C)CC(=O)N(C)CC(=O)N(C)CC(=O)N(C)CC(=O)N(C)CC(=O)N(C)CC(=O)N(C)CC(=O)N[C@H]4CSCCC(=O)N5CN6CN(C5)C(=O)CCSC[C@H](NC(=O)[C@@H](CC(=O)O)NC(=O)[C@H](Cc5cccc7ccccc57)NC(=O)[C@@H]5CCCN5C4=O)C(=O)N[C@@H](CCSC)C(=O)N[C@@H](CCCCNC(=N)N)C(=O)N[C@@H](CC(=O)O)C(=O)N[C@@H](Cc4c[nH]c5ccccc45)C(=O)N[C@@H](CO)C(=O)N[C@@H]([C@@H](C)O)C(=O)N4CCC[C@H]4C(=O)N4C[C@H](O)C[C@H]4C(=O)N[C@@H](Cc4c[nH]c5ccccc45)C(=O)N[C@H](C(N)=O)CSCCC6=O)nn3)C(N)=O)NC1=O)C(=O)CCSC[C@H](NC(C)=O)C(=O)N[C@@H](CC(C)(C)C)C(=O)N1CCC[C@H]1C(=O)N[C@@H](CCC(=O)O)C(=O)N[C@H](C)C(=O)N1CCC[C@H]1C(=O)N[C@@H](Cc1ccc(O)cc1)C(=O)N2	Nectin-4	binding, SPR	–	2.6 nM
Cc1nc(NC(=O)N2CCC[C@H]2C(N)=O)sc1-c1ccnc(C(C)(C)C(F)(F)F)c1	PIK3C2B	binding, competition with immobilised ligand	–	315 nM
NC(=O)c1ncn([C@@H]2O[C@H](COP(=O)(O)O)[C@@H](O)[C@H]2O)c1N	Adenylosuccinate lyase (ADSL, Homo sapiens, UniProt P30566, R303C)	binding, ITC	–	122000 nM
